Data published in ChEMBL document CHEMBL5321201, “Investigation of morpholine isosters for the development of a potent, selective and metabolically stable mTOR kinase inhibitor” (Eur J Med Chem, 2023).

Legend:
[1] = Metabolic stability in Beagle dog hepatocytes assessed as half life at 5 microM incubated upto 180 mins by LC/MS analysis; assay type: ADME, cell-based, Canis lupus familiaris, Hepatocyte
Procedure, shortened: (§1)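 Cryopreserved hepatocytes from the listed species, in suspension at 200,000 cells/well in Williams Medium E with 2 mM L-glutamine and 25 mM HEPES. Compound final 5 µM in 0.5% DMSO, sampled at 0, 15, 60, 90 and 180 min. ACN precipitation, LC-MS. Hepatocyte-free medium served as negative control and 7-ethoxycoumarin as reference; duplicates.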

[2] = Metabolic stability in Sprague-Dawley rat hepatocytes assessed as half life at 5 microM incubated upto 180 mins by LC/MS analysis; assay type: ADME, cell-based, Hepatocyte; procedure, shortened: as §1
[3] = Metabolic stability in CD-1 mouse hepatocytes assessed as half life at 5 microM incubated upto 180 mins by LC/MS analysis; assay type: ADME, cell-based, Hepatocyte; procedure, shortened: as §1
[4] = Metabolic stability in Beagle dog hepatocytes assessed as intrinsic clearance measured per million cells at 5 microM incubated upto 180 mins by LC/MS analysis; assay type: ADME, cell-based, Canis lupus familiaris, Hepatocyte; settings: read-out: CLH; procedure, shortened: as §1
[5] = Metabolic stability in human hepatocytes assessed as half life at 5 microM incubated upto 180 mins by LC/MS analysis; assay type: ADME, cell-based, Hepatocyte; procedure, shortened: as §1
[6] = Metabolic stability in Sprague-Dawley rat hepatocytes assessed as intrinsic clearance measured per million cells at 5 microM incubated upto 180 mins by LC/MS analysis; assay type: ADME, cell-based, Hepatocyte; settings: read-out: CLH; procedure, shortened: as §1
[7] = Metabolic stability in human hepatocytes assessed as intrinsic clearance measured per million cells at 5 microM incubated upto 180 mins by LC/MS analysis; assay type: ADME, cell-based, Hepatocyte; settings: read-out: CLH; procedure, shortened: as §1
[8] = Metabolic stability in CD-1 mouse hepatocytes assessed as intrinsic clearance measured per million cells at 5 microM incubated upto 180 mins by LC/MS analysis; assay type: ADME, cell-based, Hepatocyte; settings: read-out: CLH; procedure, shortened: as §1
[9] = biological target: T1, Serine/threonine-protein kinase mTOR (Homo sapiens, UniProt P42345); assay: Displacement of Alexa fluor 647-labeled kinase tracer 314 from N-terminal GST-fused truncated recombinant human mTOR (1360 to 2549 residues) assessed as inhibition constant by TR-FRET based Lanthascreen kinase activity assay
[10] = cells; settings: Homo sapiens, SSK41, 72 h
[11] = cells; settings: Homo sapiens, SK-OV-3, 1 h
[12] = test system: VL51; assay: cells; settings: Homo sapiens, VL51, 72 h
[13] = cells; settings: Homo sapiens, Karpas-1718, 72 h
[14] = biological target: T2, Phosphatidylinositol 4,5-bisphosphate 3-kinase catalytic subunit alpha isoform (Homo sapiens, UniProt P42336); assay: Displacement of Alexa fluor 647-labeled kinase tracer 314 from recombinant N-terminal (His)6-tagged p110alpha (unknown origin) assessed as inhibition constant by TR-FRET based Lanthascreen kinase activity assay
[15] = cells; settings: Homo sapiens, SK-OV-3, 1 h; remark: listed apart in the source
[16] = biological target: Phosphatidylinositol 3-kinase catalytic subunit type 3 (Homo sapiens, UniProt Q8NEB9); assay: Binding affinity to DNA-tagged VPS34 (unknown origin) assessed as dissociation constant by quantitative PCR analysis
Procedure, shortened: (§2)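 Competition binding: DNA-tagged kinases on immobilized ligand competed with an 11-point 3-fold dilution starting at 30 µM. Bound kinase quantified by qPCR of DNA tags. Kd fitted with the Hill equation (slope −1); duplicate experiments, mean reported.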

[17] = biological target: T1, Serine/threonine-protein kinase mTOR; assay: Binding affinity to DNA-tagged mTOR (unknown origin) assessed as dissociation constant by quantitative PCR analysis; procedure, shortened: as §2
[18] = Toxicity in Sprague-Dawley rat assessed as increase in insulin concentration at 5 mg/kg, po measured upto 8 hrs by ELISA; assay type: organism-based; settings: in vivo
Procedure, shortened: (§3)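 Male SD rats dosed orally at 5 mg/kg in 20% Captisol, with vehicle controls. Plasma was taken by heart puncture at 30 min, 2, 4 and 8 h, three rats per point. Insulin was measured by rat/mouse insulin ELISA and glucose by colorimetric assay.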

[19] = biological target: Phosphatidylinositol 4-kinase beta (Homo sapiens, UniProt Q9UBF8); assay: Binding affinity to DNA-tagged P14kbeta (unknown origin) assessed as dissociation constant by quantitative PCR analysis; procedure, shortened: as §2
[20] = AUC (0 to 8 hrs) in Sprague-Dawley rat brain at 5 mg/kg, po administered as single dose and measured after 8 hrs by LC-MS analysis; assay type: ADME, organism-based; set-up: time 8 hrs, dose 5 mg/kg, route po; settings: in vivo
Procedure, shortened: (§4)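 Male Sprague Dawley rats given a single oral dose of 5 mg/kg (5 mL/kg) in 20% Captisol, pH adjusted to 3. Three rats per time point (30 min, 2, 4, 8 h); heart-puncture blood into lithium-heparin, plasma separated, brain collected. Samples precipitated with acetonitrile containing diazepam internal standard, then LC-MS quantification.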

[21] = Metabolic stability in Sprague-Dawley rat hepatocytes assessed as parent compound remaining at 5 uM measured after 3 hrs by LC-MS analysis; assay type: ADME, cell-based, Hepatocyte; settings: read-out: Stability; procedure, shortened: as §1
[22] = biological target: Phosphatidylinositol 4,5-bisphosphate 3-kinase catalytic subunit gamma isoform (Homo sapiens, UniProt P48736); assay: Binding affinity to DNA-tagged P13kgamma (unknown origin) assessed as dissociation constant by quantitative PCR analysis; procedure, shortened: as §2
[23] = Toxicity in Sprague-Dawley rat assessed as increase in glucose concentration at 5 mg/kg, po measured upto 8 hrs by glucose colorimetric assay; assay type: organism-based; settings: in vivo; procedure, shortened: as §3
[24] = biological target: T3, Phosphatidylinositol 4,5-bisphosphate 3-kinase catalytic subunit delta isoform (Homo sapiens, UniProt O00329); assay: Binding affinity to DNA-tagged P13kdelta (unknown origin) assessed as dissociation constant by quantitative PCR analysis; procedure, shortened: as §2
T3 sequence (O00329 whole entry): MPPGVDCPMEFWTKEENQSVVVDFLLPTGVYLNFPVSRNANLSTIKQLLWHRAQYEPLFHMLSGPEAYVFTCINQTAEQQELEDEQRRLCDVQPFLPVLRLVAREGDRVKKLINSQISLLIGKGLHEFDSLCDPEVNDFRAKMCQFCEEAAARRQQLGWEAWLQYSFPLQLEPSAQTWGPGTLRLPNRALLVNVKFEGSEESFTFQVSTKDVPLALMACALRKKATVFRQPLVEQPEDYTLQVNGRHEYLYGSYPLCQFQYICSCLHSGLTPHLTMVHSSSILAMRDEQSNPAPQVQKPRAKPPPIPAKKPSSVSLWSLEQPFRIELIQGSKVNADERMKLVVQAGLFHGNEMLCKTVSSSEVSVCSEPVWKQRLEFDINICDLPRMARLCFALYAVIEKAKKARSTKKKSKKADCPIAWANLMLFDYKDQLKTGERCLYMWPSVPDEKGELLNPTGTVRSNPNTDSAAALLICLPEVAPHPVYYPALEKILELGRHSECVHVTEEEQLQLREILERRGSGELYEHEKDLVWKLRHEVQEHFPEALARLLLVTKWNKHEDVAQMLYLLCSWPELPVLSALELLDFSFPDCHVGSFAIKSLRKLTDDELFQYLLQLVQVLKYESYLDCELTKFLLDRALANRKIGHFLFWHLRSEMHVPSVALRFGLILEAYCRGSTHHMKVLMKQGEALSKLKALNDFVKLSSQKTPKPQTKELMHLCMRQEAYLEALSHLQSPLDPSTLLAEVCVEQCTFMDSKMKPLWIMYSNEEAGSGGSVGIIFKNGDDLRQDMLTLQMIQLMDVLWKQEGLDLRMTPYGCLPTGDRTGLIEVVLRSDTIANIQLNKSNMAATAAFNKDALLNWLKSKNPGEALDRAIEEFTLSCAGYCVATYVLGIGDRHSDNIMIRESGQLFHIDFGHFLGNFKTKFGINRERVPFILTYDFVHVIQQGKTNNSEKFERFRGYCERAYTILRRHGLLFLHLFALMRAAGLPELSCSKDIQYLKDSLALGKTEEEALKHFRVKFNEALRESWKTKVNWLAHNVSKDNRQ

[25] = AUC (0 to 8 hrs) in Sprague-Dawley rat plasma at 5 mg/kg, po administered as single dose and measured after 8 hrs by LC-MS analysis; assay type: ADME, organism-based; set-up: dose 5 mg/kg, time 8 hrs, route po; procedure, shortened: as §4
[26] = biological target: T4, CYP1A2 (Homo sapiens, UniProt P05177); assay: Stability of compound assessed as recombinant human CYP1A2-mediated drug metabolism by measuring compound remaining at 1 uM incubated for 60 mins by LC-MS analysis; assay type: ADME; settings: read-out: Stability
T4 sequence (P05177 whole entry): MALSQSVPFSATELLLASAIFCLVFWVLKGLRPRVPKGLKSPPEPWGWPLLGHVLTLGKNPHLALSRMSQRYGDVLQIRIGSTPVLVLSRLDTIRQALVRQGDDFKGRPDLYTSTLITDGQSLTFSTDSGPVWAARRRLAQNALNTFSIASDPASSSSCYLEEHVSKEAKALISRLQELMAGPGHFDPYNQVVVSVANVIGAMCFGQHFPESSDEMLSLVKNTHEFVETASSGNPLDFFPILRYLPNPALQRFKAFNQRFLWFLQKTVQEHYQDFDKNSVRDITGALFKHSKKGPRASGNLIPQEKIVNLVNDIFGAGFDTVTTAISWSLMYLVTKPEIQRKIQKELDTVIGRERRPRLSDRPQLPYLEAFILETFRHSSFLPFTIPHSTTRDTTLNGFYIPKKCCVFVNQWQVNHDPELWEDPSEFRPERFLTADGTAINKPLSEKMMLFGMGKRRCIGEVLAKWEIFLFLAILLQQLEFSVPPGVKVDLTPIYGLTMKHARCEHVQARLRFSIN
Procedure, shortened: (§5)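 Recombinant human CYP1A1 or CYP1A2 Supersomes at 25 pmol/mL, with compound at 1 µM (0.25% DMSO) and an NADP+-regenerating cofactor mix, at 37 °C. Reactions stopped with ACN plus internal standard at 0 and 60 min. Controls: melatonin for CYP1A1 and phenacetin for CYP1A2, plus no-cofactor negatives. Duplicates.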

[27] = Metabolic stability in CD-1 mouse hepatocytes assessed as parent compound remaining at 5 uM measured after 3 hrs by LC-MS analysis; assay type: ADME, cell-based, Hepatocyte; settings: read-out: Stability; procedure, shortened: as §1
[28] = biological target: Phosphatidylinositol 4,5-bisphosphate 3-kinase catalytic subunit beta isoform (Homo sapiens, UniProt P42338); assay: Binding affinity to DNA-tagged P13kbeta (unknown origin) assessed as dissociation constant by quantitative PCR analysis; procedure, shortened: as §2
[29] = biological target: T2, Phosphatidylinositol 4,5-bisphosphate 3-kinase catalytic subunit alpha isoform; assay: Binding affinity to DNA-tagged P13kalpha (unknown origin) assessed as dissociation constant by quantitative PCR analysis; procedure, shortened: as §2
[30] = biological target: T5, CYP1A1 (Homo sapiens, UniProt P04798); assay: Stability of compound assessed as recombinant human CYP1A1-mediated drug metabolism by measuring compound remaining at 1 uM incubated for 60 mins by LC-MS analysis; assay type: ADME; settings: read-out: Stability; procedure, shortened: as §5
T5 sequence (P04798 whole entry): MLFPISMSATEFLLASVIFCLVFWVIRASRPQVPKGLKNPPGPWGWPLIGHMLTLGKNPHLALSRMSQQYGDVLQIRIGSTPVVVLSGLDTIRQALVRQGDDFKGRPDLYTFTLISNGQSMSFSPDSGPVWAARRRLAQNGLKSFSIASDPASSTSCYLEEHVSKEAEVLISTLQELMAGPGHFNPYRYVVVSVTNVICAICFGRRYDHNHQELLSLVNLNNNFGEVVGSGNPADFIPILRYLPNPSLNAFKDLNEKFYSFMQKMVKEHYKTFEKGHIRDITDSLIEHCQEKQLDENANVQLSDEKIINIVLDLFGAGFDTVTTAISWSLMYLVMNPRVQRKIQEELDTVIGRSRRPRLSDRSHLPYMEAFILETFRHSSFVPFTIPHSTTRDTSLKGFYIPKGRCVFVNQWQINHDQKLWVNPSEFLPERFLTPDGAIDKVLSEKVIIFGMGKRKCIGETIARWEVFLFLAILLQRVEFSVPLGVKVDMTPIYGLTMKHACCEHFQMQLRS

[31] = Metabolic stability in human hepatocytes assessed as parent compound remaining at 5 uM measured after 3 hrs by LC-MS analysis; assay type: ADME, cell-based, Hepatocyte; settings: read-out: Stability; procedure, shortened: as §1
[32] = Metabolic stability in Beagle dog hepatocytes assessed as parent compound remaining at 5 uM measured after 3 hrs by LC-MS analysis; assay type: ADME, cell-based, Canis lupus familiaris, Hepatocyte; settings: read-out: Stability; procedure, shortened: as §1

T2 sequence (P42336 whole entry, canonical isoform): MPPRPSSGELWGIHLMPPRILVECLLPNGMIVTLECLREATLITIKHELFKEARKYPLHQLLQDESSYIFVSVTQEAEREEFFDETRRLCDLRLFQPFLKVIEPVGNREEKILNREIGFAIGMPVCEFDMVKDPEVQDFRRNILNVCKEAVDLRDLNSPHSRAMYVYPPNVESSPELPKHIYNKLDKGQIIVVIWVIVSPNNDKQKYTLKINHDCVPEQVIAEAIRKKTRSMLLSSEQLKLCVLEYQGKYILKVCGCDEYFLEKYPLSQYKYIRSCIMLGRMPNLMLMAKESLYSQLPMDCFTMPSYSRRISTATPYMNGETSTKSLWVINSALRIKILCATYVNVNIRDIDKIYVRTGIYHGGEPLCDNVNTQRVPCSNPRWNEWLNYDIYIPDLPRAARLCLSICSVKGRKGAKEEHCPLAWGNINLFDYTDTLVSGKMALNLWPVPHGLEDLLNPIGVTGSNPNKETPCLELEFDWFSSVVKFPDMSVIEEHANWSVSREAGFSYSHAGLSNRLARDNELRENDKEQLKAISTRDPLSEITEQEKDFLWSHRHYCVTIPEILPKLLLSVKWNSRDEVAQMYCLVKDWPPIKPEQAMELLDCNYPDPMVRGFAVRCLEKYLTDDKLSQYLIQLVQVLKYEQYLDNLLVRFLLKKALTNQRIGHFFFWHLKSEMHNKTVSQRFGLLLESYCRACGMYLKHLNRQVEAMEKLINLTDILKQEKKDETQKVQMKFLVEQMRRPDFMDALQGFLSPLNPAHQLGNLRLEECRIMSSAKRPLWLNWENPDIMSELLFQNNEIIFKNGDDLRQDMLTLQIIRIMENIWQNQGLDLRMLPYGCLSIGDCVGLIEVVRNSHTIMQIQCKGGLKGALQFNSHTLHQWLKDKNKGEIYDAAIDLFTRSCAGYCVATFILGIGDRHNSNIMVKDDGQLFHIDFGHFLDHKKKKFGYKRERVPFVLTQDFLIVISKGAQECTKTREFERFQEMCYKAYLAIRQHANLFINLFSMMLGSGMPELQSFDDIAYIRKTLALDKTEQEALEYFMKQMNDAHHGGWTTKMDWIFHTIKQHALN
Phosphatidylinositol 3-kinase catalytic subunit type 3, sequence (Q8NEB9 whole entry): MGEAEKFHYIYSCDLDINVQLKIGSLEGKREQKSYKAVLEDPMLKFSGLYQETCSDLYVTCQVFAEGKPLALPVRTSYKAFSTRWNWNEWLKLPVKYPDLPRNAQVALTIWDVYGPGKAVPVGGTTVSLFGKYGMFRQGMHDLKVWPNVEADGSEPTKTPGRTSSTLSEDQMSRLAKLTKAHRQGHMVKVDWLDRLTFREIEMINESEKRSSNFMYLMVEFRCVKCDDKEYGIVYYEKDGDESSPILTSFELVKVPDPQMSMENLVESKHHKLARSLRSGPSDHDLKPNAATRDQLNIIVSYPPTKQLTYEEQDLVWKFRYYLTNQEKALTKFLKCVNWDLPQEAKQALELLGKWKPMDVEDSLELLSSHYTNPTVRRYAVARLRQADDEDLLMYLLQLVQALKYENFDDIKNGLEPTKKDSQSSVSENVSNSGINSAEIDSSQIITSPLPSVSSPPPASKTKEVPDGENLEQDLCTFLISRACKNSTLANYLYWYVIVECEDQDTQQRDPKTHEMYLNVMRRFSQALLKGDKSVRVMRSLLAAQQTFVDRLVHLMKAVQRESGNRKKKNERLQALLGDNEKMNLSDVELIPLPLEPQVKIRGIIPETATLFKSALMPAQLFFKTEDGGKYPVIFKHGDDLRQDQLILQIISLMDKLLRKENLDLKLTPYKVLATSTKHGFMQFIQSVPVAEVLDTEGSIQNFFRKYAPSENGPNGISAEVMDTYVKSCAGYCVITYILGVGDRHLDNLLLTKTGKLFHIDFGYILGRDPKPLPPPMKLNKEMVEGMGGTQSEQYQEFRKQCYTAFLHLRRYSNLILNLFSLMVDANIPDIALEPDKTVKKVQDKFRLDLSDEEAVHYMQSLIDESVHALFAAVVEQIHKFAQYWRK
Phosphatidylinositol 4,5-bisphosphate 3-kinase catalytic subunit gamma isoform, sequence (P48736 whole entry, canonical isoform): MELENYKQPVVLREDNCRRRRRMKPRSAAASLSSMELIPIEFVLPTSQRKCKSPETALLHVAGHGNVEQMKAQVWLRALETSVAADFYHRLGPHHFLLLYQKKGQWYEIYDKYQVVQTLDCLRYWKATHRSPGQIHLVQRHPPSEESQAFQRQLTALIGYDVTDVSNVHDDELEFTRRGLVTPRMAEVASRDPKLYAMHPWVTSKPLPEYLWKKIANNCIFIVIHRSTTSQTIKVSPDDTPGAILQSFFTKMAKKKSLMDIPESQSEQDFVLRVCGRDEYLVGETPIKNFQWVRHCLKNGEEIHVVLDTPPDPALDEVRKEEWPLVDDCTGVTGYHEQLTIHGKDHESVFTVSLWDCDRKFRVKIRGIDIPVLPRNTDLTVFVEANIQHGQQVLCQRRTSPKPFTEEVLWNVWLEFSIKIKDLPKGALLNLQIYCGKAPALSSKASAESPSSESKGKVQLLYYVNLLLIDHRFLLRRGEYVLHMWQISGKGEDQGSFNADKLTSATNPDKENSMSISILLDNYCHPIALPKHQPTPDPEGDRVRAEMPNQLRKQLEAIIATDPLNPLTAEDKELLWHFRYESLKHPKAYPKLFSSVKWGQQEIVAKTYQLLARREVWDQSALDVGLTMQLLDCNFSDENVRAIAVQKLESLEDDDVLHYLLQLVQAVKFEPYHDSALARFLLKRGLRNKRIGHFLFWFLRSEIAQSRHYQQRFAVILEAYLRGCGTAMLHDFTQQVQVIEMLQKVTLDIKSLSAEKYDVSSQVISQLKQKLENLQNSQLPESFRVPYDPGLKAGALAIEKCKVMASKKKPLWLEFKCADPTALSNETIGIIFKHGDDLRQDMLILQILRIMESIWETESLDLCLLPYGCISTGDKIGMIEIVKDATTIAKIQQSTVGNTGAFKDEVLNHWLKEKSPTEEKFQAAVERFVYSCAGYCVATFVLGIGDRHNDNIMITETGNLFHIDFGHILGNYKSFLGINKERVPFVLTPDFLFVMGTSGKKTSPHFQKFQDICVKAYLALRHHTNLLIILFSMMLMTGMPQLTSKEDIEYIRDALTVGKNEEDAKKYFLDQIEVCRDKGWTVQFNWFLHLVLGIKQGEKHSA
Phosphatidylinositol 4-kinase beta, sequence (Q9UBF8 whole entry): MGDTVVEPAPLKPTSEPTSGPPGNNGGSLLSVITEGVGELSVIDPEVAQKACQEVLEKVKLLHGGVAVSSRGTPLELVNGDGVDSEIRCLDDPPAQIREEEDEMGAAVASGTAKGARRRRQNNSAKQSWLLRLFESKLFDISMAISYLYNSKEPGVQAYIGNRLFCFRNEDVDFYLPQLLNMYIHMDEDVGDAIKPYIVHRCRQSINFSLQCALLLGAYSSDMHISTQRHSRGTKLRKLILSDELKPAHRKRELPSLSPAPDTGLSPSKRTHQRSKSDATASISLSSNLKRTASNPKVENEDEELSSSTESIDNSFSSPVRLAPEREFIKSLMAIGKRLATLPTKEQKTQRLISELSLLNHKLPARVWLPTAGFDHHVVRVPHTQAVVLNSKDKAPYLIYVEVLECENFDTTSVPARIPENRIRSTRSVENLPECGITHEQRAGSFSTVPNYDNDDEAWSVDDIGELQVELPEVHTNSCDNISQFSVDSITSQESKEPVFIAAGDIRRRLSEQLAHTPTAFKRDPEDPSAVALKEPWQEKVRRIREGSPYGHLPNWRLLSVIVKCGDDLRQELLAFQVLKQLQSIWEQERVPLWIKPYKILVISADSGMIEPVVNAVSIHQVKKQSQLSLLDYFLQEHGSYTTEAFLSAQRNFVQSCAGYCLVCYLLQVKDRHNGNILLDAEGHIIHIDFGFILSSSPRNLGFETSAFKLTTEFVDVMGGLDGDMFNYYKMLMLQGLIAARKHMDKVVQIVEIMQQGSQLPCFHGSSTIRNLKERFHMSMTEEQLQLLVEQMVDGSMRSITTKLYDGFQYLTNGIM
Phosphatidylinositol 4,5-bisphosphate 3-kinase catalytic subunit beta isoform, sequence (P42338 whole entry, canonical isoform): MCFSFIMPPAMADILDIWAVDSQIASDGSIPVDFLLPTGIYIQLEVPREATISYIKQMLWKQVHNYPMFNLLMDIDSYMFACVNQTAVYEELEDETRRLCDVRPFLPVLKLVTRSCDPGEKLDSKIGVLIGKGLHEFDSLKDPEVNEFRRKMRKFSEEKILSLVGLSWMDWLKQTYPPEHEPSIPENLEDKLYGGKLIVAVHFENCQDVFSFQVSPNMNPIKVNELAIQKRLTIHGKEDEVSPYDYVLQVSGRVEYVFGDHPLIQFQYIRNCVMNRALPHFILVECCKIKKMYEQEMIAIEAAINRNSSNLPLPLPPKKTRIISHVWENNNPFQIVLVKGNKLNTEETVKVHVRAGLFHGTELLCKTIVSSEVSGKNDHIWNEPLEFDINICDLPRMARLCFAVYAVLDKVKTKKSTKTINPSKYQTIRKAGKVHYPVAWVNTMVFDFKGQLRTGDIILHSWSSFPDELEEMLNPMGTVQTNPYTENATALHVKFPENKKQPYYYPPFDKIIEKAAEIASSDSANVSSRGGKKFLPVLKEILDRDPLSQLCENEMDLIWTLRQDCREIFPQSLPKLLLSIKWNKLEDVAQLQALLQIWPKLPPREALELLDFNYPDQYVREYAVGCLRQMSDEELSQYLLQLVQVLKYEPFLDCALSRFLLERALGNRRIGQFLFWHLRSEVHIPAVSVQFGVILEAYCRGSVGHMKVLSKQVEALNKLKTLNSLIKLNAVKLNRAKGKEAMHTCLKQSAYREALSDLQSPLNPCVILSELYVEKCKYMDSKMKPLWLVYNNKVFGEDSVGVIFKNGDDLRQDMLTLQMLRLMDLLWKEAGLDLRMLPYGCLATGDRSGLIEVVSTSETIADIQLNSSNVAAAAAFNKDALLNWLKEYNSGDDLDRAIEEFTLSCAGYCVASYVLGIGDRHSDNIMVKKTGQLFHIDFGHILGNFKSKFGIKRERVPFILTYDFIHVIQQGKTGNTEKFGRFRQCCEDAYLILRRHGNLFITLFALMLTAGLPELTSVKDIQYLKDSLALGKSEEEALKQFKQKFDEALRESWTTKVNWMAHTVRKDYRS

Compound | half-life at 5 µM [1] [min] | half-life at 5 µM [2] [min] | half-life at 5 µM [3] [min] | hepatocyte CLint at 5 µM [4] [µL/min/1e6 cells] | half-life at 5 µM [5] [min] | hepatocyte CLint at 5 µM [6] [µL/min/1e6 cells] | hepatocyte CLint at 5 µM [7] [µL/min/1e6 cells] | hepatocyte CLint at 5 µM [8] [µL/min/1e6 cells] | Ki [9] [µM] | IC50 [10] [µM] | IC50 [11] [µM] | IC50 [12] [µM] | IC50 [13] [µM] | Ki [14] [µM] | IC50 [15] [µM] | other results
CCOc1ccc2ccc(=O)oc2c1 | 18 | 47 | 17 | 45 | 39 | 18 | 22 | 50 |  |  |  |  |  |  |  | 
Nc1cc(C(F)F)c(-c2nc(C3=CCOCC3)nc(N3C4CCC3COC4)n2)cn1 |  |  |  |  |  |  |  |  | 0.016 | 0.195 | 0.094 | 0.15 | 0.353 | 0.125 | 0.199 | 
Nc1cc(C(F)F)c(-c2nc(C3CCOCC3)nc(N3C4CCC3COC4)n2)cn1 | > 180 | > 180 | > 180 | 0.42 | > 180 | 2.99 | 3.56 | 2.11 | 0.022 | 0.369 | 0.085 | 0.311 | 0.118 | 1.14 | 0.171 | Kd [16]: 6.1 µM; Kd [17]: 0.005 µM; Activity [18]: Non-Toxic; Kd [19]: > 30 µM; AUC [20]: 2659 ng·h/g; remaining at 3 h, 5 µM [21]: 62.4%; Kd [22]: 5.6 µM; Activity [23]: Non-Toxic; Kd [24]: 15.5 µM; AUC(0-t) at 8 h [25]: 3.76 µg·h/mL; remaining at 1 h, 1 µM [26]: 84.2%; remaining at 3 h, 5 µM [27]: 74.5%; Kd [28]: 6.45 µM; Kd [29]: 0.42 µM; remaining at 1 h, 1 µM [30]: 53.3%; remaining at 3 h, 5 µM [31]: 59.9%; remaining at 3 h, 5 µM [32]: 92.9%
